# Measurements published in ChEMBL document CHEMBL2311453, “Tetrahydropyrroloquinolinone type dual inhibitors of aromatase/aldosterone synthase as a novel strategy for breast cancer patients with elevated cardiovascular risks” (J Med Chem, 2013).
# What was measured:
# [1] = target: T1, CYP17 (Homo sapiens, UniProt P05093); test: Inhibition of human CYP17 expressed in Escherichia coli using progesterone as substrate at 2 uM; settings: probe progesterone
# T1 sequence (P05093 whole entry): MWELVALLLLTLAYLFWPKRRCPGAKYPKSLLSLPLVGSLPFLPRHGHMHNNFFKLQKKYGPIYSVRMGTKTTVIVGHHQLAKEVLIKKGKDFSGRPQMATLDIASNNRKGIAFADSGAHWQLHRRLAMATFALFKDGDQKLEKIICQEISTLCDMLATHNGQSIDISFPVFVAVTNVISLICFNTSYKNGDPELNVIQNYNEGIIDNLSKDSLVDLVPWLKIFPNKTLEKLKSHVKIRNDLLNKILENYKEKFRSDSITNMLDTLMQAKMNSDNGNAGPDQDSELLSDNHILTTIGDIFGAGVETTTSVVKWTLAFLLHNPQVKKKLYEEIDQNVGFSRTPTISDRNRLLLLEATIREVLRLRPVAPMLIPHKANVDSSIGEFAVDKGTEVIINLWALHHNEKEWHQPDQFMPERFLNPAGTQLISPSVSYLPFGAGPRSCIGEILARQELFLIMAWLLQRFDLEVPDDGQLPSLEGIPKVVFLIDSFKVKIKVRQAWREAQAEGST
# Method in brief: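 Enzyme source was the 90000g sediment of E. coli coexpressing human CYP17 and cytochrome P450 reductase. Progesterone substrate at 25 μM, NADPH cofactor, inhibitor at 2 μM. Percent inhibition is the mean of at least two experiments (SD under 10%).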
# [2] = test system: V79MZh; test: Selectivity factor, ratio of IC50 for human CYP11B1 to IC50 for human CYP11B2 expressed in hamster V79MZh cells; type: cell-based
# Method in brief: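 SF calculated as IC50(CYP11B1)/IC50(CYP11B2). Both IC50s come from V79MZh hamster fibroblasts expressing the human enzyme, with [1,2-³H]-11-deoxycorticosterone at 100 nM as substrate.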
# [3] = target: T2, CYP11B2 (Homo sapiens, UniProt P19099); test: Inhibition of human CYP11B2 expressed in hamster V79MZh cells using [1,2-3H]-11-deoxy-corticosterone as substrate; type: cell-based; settings: human, hamster V79MZh cells expressing human CYP11B2, probe [1,2-3H]-11-deoxy-corticosterone
# T2 sequence (P19099 whole entry): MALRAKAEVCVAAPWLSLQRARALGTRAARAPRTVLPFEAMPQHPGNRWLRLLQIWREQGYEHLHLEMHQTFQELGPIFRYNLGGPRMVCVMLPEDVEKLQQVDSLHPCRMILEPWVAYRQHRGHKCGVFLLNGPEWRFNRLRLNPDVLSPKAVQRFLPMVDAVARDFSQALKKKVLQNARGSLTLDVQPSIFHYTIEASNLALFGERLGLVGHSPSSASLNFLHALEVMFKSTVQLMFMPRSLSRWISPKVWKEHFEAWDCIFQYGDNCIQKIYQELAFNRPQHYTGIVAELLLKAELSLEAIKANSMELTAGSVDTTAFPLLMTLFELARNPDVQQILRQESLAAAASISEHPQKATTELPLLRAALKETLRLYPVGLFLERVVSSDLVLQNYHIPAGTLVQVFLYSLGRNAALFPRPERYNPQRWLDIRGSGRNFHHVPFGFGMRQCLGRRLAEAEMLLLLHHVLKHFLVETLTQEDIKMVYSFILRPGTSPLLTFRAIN
# Method in brief: (§1)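 V79MZh hamster fibroblasts stably expressing human CYP11B1 or CYP11B2, incubated with [1,2-³H]-11-deoxycorticosterone (100 nM) and inhibitor at varying concentrations. IC50 taken as mean of at least three experiments (relative SD under 25%).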
# [4] = target: T3, CYP11B1 (Homo sapiens, UniProt P15538); test: Inhibition of human CYP11B1 expressed in hamster V79MZh cells using [1,2-3H]-11-deoxy-corticosterone as substrate; type: cell-based; settings: human, hamster V79MZh cells expressing human CYP11B1, probe [1,2-3H]-11-deoxy-corticosterone; method in brief: as §1
# T3 sequence (P15538 whole entry): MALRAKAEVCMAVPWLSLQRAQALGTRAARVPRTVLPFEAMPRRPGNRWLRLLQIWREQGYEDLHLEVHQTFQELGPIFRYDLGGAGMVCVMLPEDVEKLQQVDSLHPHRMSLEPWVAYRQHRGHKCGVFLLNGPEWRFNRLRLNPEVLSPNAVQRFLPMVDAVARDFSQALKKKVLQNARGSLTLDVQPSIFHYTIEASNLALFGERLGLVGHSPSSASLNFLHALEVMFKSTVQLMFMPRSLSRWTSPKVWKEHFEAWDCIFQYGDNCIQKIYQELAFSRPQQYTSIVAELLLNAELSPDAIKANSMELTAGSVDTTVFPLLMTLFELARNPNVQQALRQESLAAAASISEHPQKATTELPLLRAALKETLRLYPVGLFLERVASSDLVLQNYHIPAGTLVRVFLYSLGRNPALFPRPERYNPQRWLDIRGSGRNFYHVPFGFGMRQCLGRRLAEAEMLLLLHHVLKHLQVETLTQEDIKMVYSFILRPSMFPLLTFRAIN
smiles,measurement,setting,value
O=C1CCc2cc(C(C3CC3)n3ccnc3)cc3c2N1CC3 (centres undefined),inhibition at 2 µM,[1],41%
same,Ratio IC50,[2],0.1
same,IC50,[3],24 nM
same,IC50,[4],2.2 nM
